For assay [1], the system named is A2780. Description: Concentration required to inhibit A2780cisR cell growth when compared with control after incubation for 96 h at 37 C. The assay is classed as functional, cell-based. To be noted: Homo sapiens. An outline of the steps:
(§1)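 Human ovarian tumour lines (SKOV-3, A2780, A2780cisR, CH1, CH1cisR) exposed to agent for 96 h at 37 °C; growth compared with PBD-free controls; IC50 taken as concentration giving 50% growth inhibition.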

In assay [2] the test system is CH1. The experiment in a line: Concentration required to inhibit CH1 tumor cell growth when compared with control after incubation for 96 hr at 37 C. In kind it is functional, cell-based. To be noted: Homo sapiens. An outline of the steps: as §1
Assay [3] concerns Nucleic Acid. The experiment in a line: In vitro induced thermal stabilization of duplex DNA melting after incubation with the compound (20 uM) at 37 C for 18 h. To be noted: Bos taurus. The assay is classed as functional. The gist of the method: (§2)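 Duplex calf thymus DNA (100 µM in DNAp) mixed with ligand (20 µM), 5:1 molar ratio, in 10 mM NaH2PO4/Na2HPO4 + 1 mM Na2EDTA, pH 7.00 ± 0.01; held at 37 °C for 0, 4 or 18 h before thermal melting; ΔTm relative to DNA alone, ±0.1 °C, at least 3 determinations.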

Assay [4] relates to Nucleic Acid. Description: In vitro induced thermal stabilization of duplex DNA melting after incubation with the compound (20 uM) at 37 C for 4 h. In kind it is functional. To be noted: Bos taurus. The gist of the method:
as §2

Assay [5] relates to A2780. The experiment in a line: Resistance factor was determined as IC50 cisplatin-resistant/parent for human A2780 ovarian cell line. In kind it is functional. An outline of the steps:
(§3)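 Resistance factor computed as IC50 in cisplatin-resistant line divided by IC50 in parent line, for the A2780/A2780cisR and CH1/CH1cisR pairs, from 96 h, 37 °C growth-inhibition assays against PBD-free controls.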

For assay [6], the system named is A2780. Description: Concentration required to inhibit A2780 cell growth when compared with control after incubation for 96 hr at 37 C. In kind it is functional, cell-based. To be noted: Homo sapiens. An outline of the steps: as §1
A further assay has as its system SK-OV-3. Description: Concentration required to inhibit SKOV-3 cell growth when compared with control after incubation for 96 hr at 37 C. In kind it is functional, cell-based. Conditions: Homo sapiens. The gist of the method:
as §1

The subject of assay [7] is CH1. The experiment in a line: Concentration required to inhibit CH1cisR tumor cell growth when compared with control after incubation for 96 hr at 37 C. The assay is classed as functional, cell-based. To be noted: Homo sapiens. An outline of the steps:
as §1

In assay [8] the test system is CH1. The experiment in a line: Resistance factor was determined as IC50 cisplatin-resistant/parent for human CH1cisR tumor ovarian cell line. The assay is classed as functional. An outline of the steps: as §3
Assay [9] deals with Nucleic Acid. The experiment in a line: In vitro induced thermal stabilization of duplex DNA melting after incubation with the compound (20 uM) at 37 C for 0 h. In kind it is functional. Conditions: Bos taurus. An outline of the steps: as §2
The test system of assay [10] is Nucleic Acid. Description: gIn vitro induced thermal stabilization of duplex DNA melting after incubation with the compound (20 uM) at 37 C for 0 h. The assay is classed as functional. Conditions: Bos taurus. An outline of the steps: as §2
Assay [11] in a line: Activity in NCI standard hollow fibre assay after subcutaneous administration. The assay is classed as functional.
A short description of assay [12]: Total activity in NCI standard hollow fibre assay. In kind it is functional.
The nature of assay [13]: Activity in NCI standard hollow fibre assay after intraperitoneal administration. In kind it is functional.

The structures appear in SMILES notation.

Here are results for six molecules from ChEMBL document CHEMBL1146679, “Synthesis and biological evaluation of pyrrolo[2,1-c][1,4]benzodiazepine (PBD) C8 cyclic amine conjugates” (2004).

What is called ΔTm is the change in melting temperature against a reference sample.

Regarding `COc1cc2c(cc1OCc1ccccc1)N=C[C@@H]1CCCN1C2=O`, the Concentration worked out at 0.48 µM with A2780 [1]; 0.145 µM with CH1 [2]; 0.17 µM in the assay on A2780 [6]; 0.46 µM in the assay with SK-OV-3; 0.145 µM in the assay on CH1 [7]. The ΔTm in the assay on Nucleic Acid [3] stood at 0.4 °C; in the assay with Nucleic Acid [4], 0.4 °C; with Nucleic Acid [9], 0.2 °C. Besides, the RF with A2780 [5] is 2.8; in the assay with CH1 [8], 1.
On to `COc1cc2c(cc1OCCC(=O)N1CCc3ccccc31)N=C[C@@H]1CCCN1C2=O`, for which the Concentration with A2780 [1] worked out at 4.9 µM; in the assay on CH1 [2], 1.5 µM; in the assay with A2780 [6], 1.55 µM; in the assay with SK-OV-3, 5.8 µM; in the assay with CH1 [7], 3 µM. In addition, the thermal shift (ΔTm) in the assay with Nucleic Acid [3] came to 1.2 °C; with Nucleic Acid [4], 1 °C; with Nucleic Acid [9], 0.7 °C. Moreover, the figures for the RF in the assay with A2780 [5] and with CH1 [8] were 3.2 and 2, respectively.
Regarding `COc1cc2c(cc1OCCC(=O)N1CCCC1)N=C[C@@H]1CCCN1C2=O`, the Concentration was 4.3 µM with A2780 [1]; 1.4 µM in the assay with CH1 [2]; 1.5 µM with A2780 [6]; 5.4 µM with SK-OV-3; 1.85 µM in the assay on CH1 [7]. Besides, the ΔTm was determined as 1.2 °C in the assay with Nucleic Acid [3], 0.9 °C in the assay on Nucleic Acid [4] and 0.5 °C with Nucleic Acid [10]. In addition, the RF in the assay with A2780 [5] is 2.9; in the assay with CH1 [8], 1.3.
For `COc1cc2c(cc1OC)C(=O)N1CCC[C@H]1C=N2`, the Concentration in the assay with A2780 [1] turned out to be 0.155 µM; in the assay on CH1 [2], 0.082 µM; in the assay on A2780 [6], 0.064 µM; in the assay with SK-OV-3, 1.7 µM; in the assay with CH1 [7], 0.11 µM. For the same molecule, the shift in melting temperature (ΔTm) in the assay on Nucleic Acid [3] came out at 0.6 °C; with Nucleic Acid [4] it was 0.4 °C; with Nucleic Acid [9], 0.2 °C. Further, the figures for the RF in the assay on A2780 [5] and in the assay on CH1 [8] were 2.4 and 1.3, respectively.
Turning to `COc1cc2c(cc1OCCC(=O)N1Cc3ccccc3C1)N=C[C@@H]1CCCN1C2=O`, the Concentration was determined as 0.94 µM in the assay with A2780 [1]; 0.24 µM in the assay on CH1 [2]; 0.23 µM in the assay with A2780 [6]; 1.45 µM in the assay with SK-OV-3; 0.42 µM with CH1 [7]. Moreover, the results for the Score in [11], in assay [12] and in assay [13] were 2, 40 and 40, respectively. Also, the thermal shift (ΔTm) in the assay with Nucleic Acid [3] stood at 1.3 °C; with Nucleic Acid [4] it was 1.1 °C; in the assay with Nucleic Acid [9], 1 °C. Besides, the values for the RF in the assay with A2780 [5] and with CH1 [8] were 4 and 2, respectively.
`COc1cc2c(cc1OCCC(=O)N1CCCCC1)N=C[C@@H]1CCCN1C2=O`: the Concentration stood at 14.5 µM in the assay on A2780 [1]; 4.9 µM in the assay on CH1 [2]; 3.2 µM with A2780 [6]; 23.5 µM in the assay on SK-OV-3; 7.9 µM in the assay on CH1 [7]. For the same molecule, the results for the ΔTm in the assay on Nucleic Acid [3], in the assay on Nucleic Acid [4] and with Nucleic Acid [9] were 1.2 °C, 0.9 °C and 0.8 °C, respectively. In addition, the RF is reported as 4.5 in the assay on A2780 [5] and 1.6 in the assay on CH1 [8].
